# Most compounds without a hit are left out; they make up all but 4% or so of the library.
# TAAR1 antag – human TAAR1 antagonism; Q96RJ0; 360,000 compounds, 1.5% hits; CHO RD-HGA16 TAAR1, Fluo-8 calcium fluorescence, antagonist; inhibition, % at 3 µM;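 active = inhibition above a per-plate cutoff, the mean inhibition of test compounds on that plate plus 3 SD, cut at about 49% in these data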
#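 Test system – hTAAR1-expressing CHO RD-HGA16 cells, Gα16-coupled · Reagent – β-PEA at EC80 concentration, post-compound challenge · Compound dosing – 3 µM, single point · Timing – 140 s kinetic read after compound, 140 s after agonist · Detection – Fluo-8 intracellular calcium dye fluorescence, real-time kinetic reads · Control set – DMSO and EC80 PEA controls · Repeats – n of 1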
# GPR7 antag – blocks human GPR7 receptor signaling; P48145; GPR7-expressing cells, fluorescence antagonist assay; inhibition, % at 4.4 µM; 290,000 compounds, 1.1% hits; in the data active = inhibition above about 16%, passing the limit was not always enough;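 note: cells stimulated with the agonist NPW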
# TAAR1 agonist – human TAAR1 agonism; CHO RD-HGA16 TAAR1, Fluo-8 calcium fluorescence; vehicle wells 0%, saturating PEA agonist 100%; activation, % at 3 µM; Q96RJ0; AID 624467; 360,000 compounds, 0.99% hits;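 active = activation above the mean activation of all test compounds in the run plus 3 SD, cut at about 38% in these data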
#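 Assay system: CHO-derived RD-HGA16 cells with stable Gα16 and human TAAR1; timing: 17-24 h seeding, 75 min 37 °C dye, 30 min RT; read-out: % activation from peak over basal fluorescence ratio, DMSO-to-PEA scaled; measured by: kinetic Fluo-8 calcium fluorescence; benchmarks: low control DMSO, high control PEA (EC100); doses: 3 µM single concentration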
# DAGLB inhibitor – blocks human DAGLB lipase activity | HEK293T DAGLB membrane lysate, EnzChek fluorogenic substrate | inhibition, % at 5.17 µM | Q8NCG7 | AID 504411 | 340,000 compounds, 0.059% hits; in the data active = inhibition above about 34%
# Target sequence (Q8NCG7 whole entry, looked up): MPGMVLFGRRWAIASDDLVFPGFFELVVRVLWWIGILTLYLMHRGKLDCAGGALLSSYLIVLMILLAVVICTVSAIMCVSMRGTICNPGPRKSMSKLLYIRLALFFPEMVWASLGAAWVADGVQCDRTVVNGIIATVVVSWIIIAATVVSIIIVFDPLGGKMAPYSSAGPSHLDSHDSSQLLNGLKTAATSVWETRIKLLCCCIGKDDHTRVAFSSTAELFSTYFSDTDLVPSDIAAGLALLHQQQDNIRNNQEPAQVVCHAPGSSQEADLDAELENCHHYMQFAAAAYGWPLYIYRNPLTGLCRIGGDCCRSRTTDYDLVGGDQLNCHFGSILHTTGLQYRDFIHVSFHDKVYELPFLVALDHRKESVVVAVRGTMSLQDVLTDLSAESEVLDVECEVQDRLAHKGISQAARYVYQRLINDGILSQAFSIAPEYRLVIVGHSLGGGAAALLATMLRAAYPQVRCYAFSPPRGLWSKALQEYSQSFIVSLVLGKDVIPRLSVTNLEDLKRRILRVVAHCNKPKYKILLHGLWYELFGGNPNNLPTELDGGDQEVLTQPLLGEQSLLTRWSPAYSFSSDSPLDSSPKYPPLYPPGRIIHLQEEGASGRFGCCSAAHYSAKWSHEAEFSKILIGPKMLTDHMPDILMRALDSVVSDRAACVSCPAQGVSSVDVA
# MPTP block – inhibitors of mitochondrial permeability transition pore | isolated mouse mitochondria, Ca2+ swelling absorbance, 30 min | inhibition, % at 10 µM | 360,000 compounds, 1.4% hits | AID 602449;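 active = inhibition of 50% or more, scaled per plate between neutral and stimulator controls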
# Rh123 counter – membrane potential counter-screen of mitochondrial pore inhibitors; shares compounds with MPTP block; isolated mitochondria, Rhodamine 123 fluorescence; inhibition, % at 10 µM; 5,000 compounds, 78% hits; in the data active = inhibition above about 22%
# MPTP abs DR – dose response confirmation of mitochondrial permeability transition pore inhibitors; isolated mitochondria swelling, absorbance; shares compounds with MPTP block; IC50, µM; AID 651561; 780 compounds, 58% hits; in the data active = IC50 below about 20 µM
# MPTP counter DR – active in counter-screen for permeability transition pore inhibitors; shares compounds with MPTP block; isolated mitochondria counterscreen, fluorescence read-out; IC50, µM; 780 compounds, 49% hits; in the data active = IC50 below about 80 µM
# Hits are given with their value; 0 = inactive; - = no result shown.
SMILES,TAAR1 antag,GPR7 antag,TAAR1 agonist,DAGLB inhibitor,MPTP block,Rh123 counter,others
O=C(CCN1C(=O)/C(=C/c2ccccc2)SC1=S)NCCCN1CCOCC1,0,0,0,0,74,0,MPTP abs DR=0;MPTP counter DR=63
Cc1ccc(NC(=O)CC(=O)c2ccc([N+](=O)[O-])cc2)cc1S(=O)(=O)Nc1cccc(Cl)c1,0,0,0,0,80,55,
O=C(c1ccc(S(=O)(=O)c2ccccc2Cl)c([N+](=O)[O-])c1)N1CCCCCC1,0,0,0,0,79,49,
COC(=O)[C@@H](N[C@H](/C=C/c1ccccc1)[C@@H](O)Cc1ccccc1)c1ccccc1,0,-,0,-,-,-,
CC(C)OC(=O)NCCOC(=O)Nc1ccc(Cl)c(Cl)c1,0,0,0,0,97,98,
CCCN(CCC)S(=O)(=O)c1ccc(NC(=O)c2cc(C(=O)OC)cc([N+](=O)[O-])c2)cc1,0,0,0,0,88,0,MPTP abs DR=11;MPTP counter DR=4.5
COc1ccccc1C(=O)N1CCN(C(=O)[C@@H](Cc2ccccc2)NC(=O)[C@H]2O[C@@H](n3cnc(C(N)=O)n3)[C@H](O)[C@@H]2O)CC1,0,-,0,-,-,-,
CCOC(=O)C1CCCN(C(=O)CC(c2ccccc2)c2ccccc2)C1 (stereo unspecified),0,0,0,0,0,-,
CC(=O)O[C@@H]1C=C[C@@H](C#Cc2ccc(C(C)(C)C)cc2)O[C@@H]1COC(=O)NC(C)C,0,-,0,-,-,-,
COc1cccc(C(C)(O)c2nc(-c3ccc(N(C)C)cc3)cs2)c1 (stereo unspecified),0,-,0,-,99,91,
COCc1cc(N2CCNC[C@@H]2C)ccc1N1C[C@@H](C)O[C@@H](C)C1,0,-,0,-,-,-,
CCOC(=O)C1=CCN(S(=O)(=O)c2ccc(Br)cc2)C1c1ccc(F)cc1 (stereo unspecified),0,-,0,-,-,-,
CC1(C)N=C(SCC(=O)Nc2ccc(Cl)cc2)C(c2ccccc2)=N1,0,0,0,0,0,-,
COc1ccccc1CNc1nc(NCCOc2ccccc2)c2sccc2n1,0,-,0,-,60,91,
Cc1ccc(C)c(S(=O)(=O)C(C#N)c2nc3ccccc3nc2N2CCOCC2)c1 (stereo unspecified),0,0,0,0,53,73,
CCCCOc1ccc(S(=O)(=O)Nc2cccnc2)cc1,0,0,0,0,71.6,59.1,
O=[N+]([O-])c1ccc(NS(=O)(=O)c2ccc(Cl)c(Cl)c2)cc1,0,-,0,-,85.8,102.4,
COCCNC(=S)Nc1ccc(Cl)c(Cl)c1,0,0,0,0,0,-,
Cc1occc(=O)c1OC(=O)Nc1ccc(Cl)c(Cl)c1,0,0,0,0,99,78,
NCCOc1ccccc1Cc1ccccc1,0,0,0,0,68.7,0,MPTP abs DR=6.66;MPTP counter DR=0
O=C(NC(c1cccnc1)C(F)(F)F)c1cc(COc2ccc3c(c2)CCCC3)on1 (stereo unspecified),0,0,0,0,100.4,85.9,
COc1ccc(C(=O)NCCc2ccccc2)cc1OC,0,0,0,0,0,-,
O=c1c2ccccc2sn1-c1ccc(Cl)cc1Cl,0,-,0,0,0,-,
Brc1ccc2c(c1)CN1CCCC1=N2,0,0,0,0,0,-,
O=C(Nc1ccc(N2CCCC2)c(Cl)c1)c1ccc([N+](=O)[O-])cc1,0,0,0,0,76,76,
SMILES,TAAR1 antag,GPR7 antag,TAAR1 agonist,DAGLB inhibitor,MPTP block,Rh123 counter,others
Clc1ccc(C(c2ccccc2)N2CCNCC2)cc1 (stereo unspecified),0,0,0,0,80,0,MPTP abs DR=6.7;MPTP counter DR=0
CCCCCCN(C(=O)CCCN1C(=O)NC(c2ccc([N+](=O)[O-])cc2)C(C(=O)OCc2ccccc2)=C1C)C(C)C(=O)NCCCC (stereo unspecified),-,-,-,0,0,-,
C/C(=N\Nc1cccc([N+](=O)[O-])c1)c1cc(F)ccc1O,0,0,0,0,85,65,
CC(OCCN1CCCC1)(c1ccc(F)cc1)c1ccc(F)cc1,0,0,0,0,76,0,MPTP abs DR=0;MPTP counter DR=0
COc1ccc(NC(=O)COc2ccc(N(C)S(=O)(=O)c3ccc(Cl)cc3)cc2)cc1OC,61.0,-,0,0,76.4,90.0,
CCCCCCN1C[C@@H](O)[C@H](n2cc(-c3ccc(F)cc3)nn2)C[C@@H]1c1ccccc1,0,-,0,0,0,-,
O=[N+]([O-])c1ccc(S(=O)(=O)Nc2ccncc2)cc1,0,0,0,0,0,-,
COC(=O)[C@]1(CC(C)C)NC=C(C(=O)c2ccccc2)[C@@H]1c1cccs1,0,-,0,-,-,-,
COCCCNC(=O)C[C@H]1C[C@@]2(C(=O)OC)C(=C[C@H](C(C)(C)C)O[C@@H]2C)N(CCc2ccc(OC)c(OC)c2)C1=O,0,-,0,-,-,-,
Cc1nc2ccccc2n1C(C)c1nc2ccccc2n1CC(=O)c1ccc(OC(F)(F)F)cc1 (stereo unspecified),0,-,0,-,0,-,
Cc1ccc(/C=C\c2nccc3c2[nH]c2ccccc23)cc1,0,0,0,0,75,61,
CC1(c2ccc(OC(F)F)cc2)NC(=O)N(CC(=O)NC2CCCCC2)C1=O (stereo unspecified),0,0,0,0,0,-,
Cc1cc(C(=O)Nc2ccc(N3CCCC3)c(Cl)c2)ccc1[N+](=O)[O-],0,0,0,0,80,86,
Cc1cccc(N=C2NC(=O)S/C2=C\c2ccco2)c1,0,0,0,0,71,54,
COC(=O)[C@]12C[C@H](CC(=O)NCc3ccc(OC)c(OC)c3)C(=O)N(CCC3=CCCCC3)C1=C[C@H](COCc1ccccc1)O[C@@H]2C,0,-,0,-,-,-,
CCN(CC)CCCN=C1N[C@@H](c2cccc(C(F)(F)F)c2)C(C(=O)OC)=C(C)N1CC,0,-,0,0,0,-,
CC1(c2ccccc2)CC(C)(C)N2C(=O)/C(=C3\SC(=S)NC3=O)c3cccc1c32 (stereo unspecified),0,0,0,0,102,63,
CCOC(=O)N1CCC(N(CCOC)C(=O)Nc2ccc(Cl)cc2)CC1,0,0,0,0,63.6,77.0,
CC(=O)c1cccc(OCC(=O)Nc2cc(S(=O)(=O)N3CCOCC3)ccc2N2CCCC2)c1,0,-,0,0,0,-,
C=CCOC(=O)C1=C(C)NC(SCC(=O)Nc2ccccc2)=C(C#N)C1c1ccco1 (stereo unspecified),0,0,0,0,64,68,
O=C(CN1C(=O)C(c2ccc(F)cc2)=NC12CCCC2)Nc1ccc(F)cc1,0,0,0,0,60,53,
COC(=O)[C@]12C[C@H](CC(=O)N3CCSCC3)C(=O)N(Cc3ccccc3)C1=C[C@H](C(C)(C)C)O[C@@H]2C,0,-,0,-,-,-,
COc1cc(OC)cc(N(C(=O)CNC(=O)c2cccs2)C(C(=O)NCC2CCCO2)c2ccccc2)c1 (stereo unspecified),0,0,0,0,0,-,
COC(=O)c1cc2c(c3c4cc(OC)ccc4n(S(=O)(=O)c4ccc(OC)cc4)c13)C(=O)N(Cc1ccccc1OC)C2,0,-,0,-,-,-,

# Screening results: PubChem BioAssay, several laboratories
